Assay results reported in ChEMBL document CHEMBL1795235, “Quercetin diacylglycoside analogues showing dual inhibition of DNA gyrase and topoisomerase IV as novel antibacterial agents” (J Med Chem, 2011).
Values after ≈ are worked out from the molar mass of the structure shown.

Columns and labels:
Staphylococcus aureus [1] = assay: Antibacterial activity against methicillin-resistant Staphylococcus aureus COL after 24 hrs by microdilution method; format: functional
In short: (§1)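 Broth microdilution in Mueller-Hinton broth with 0.85% NaCl, inoculum about 10^5 CFU per 100 μL. Compounds were diluted in water from 25.6 mg/mL stocks to final 2-fold series of 0.062–128 μg/mL. Plates were incubated 24 h at 35 °C. MIC was the lowest concentration at which all triplicate wells were clear, from three independent determinations.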

[2] = Inhibition of Escherichia coli DNA topoisomerase 4 subunit ParC/DNA topoisomerase 4 subunit ParE-mediated decatenation of kDNA by densitometry
In short: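 Purchased E. coli topoIV kit enzyme, one unit with 200 ng kDNA, 37 °C, 30 min. Buffer: 50 mM HEPES-KOH pH 7.6, 5 mM magnesium acetate, 100 mM potassium glutamate, 10 mM DTT, 1 mM ATP, 40% glycerol. Gel on 1.0% agarose in TAE. IC50 of decatenation from densitometry by interpolation equation, at least three determinations.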

Staphylococcus aureus [3] = assay: Antibacterial activity against methicillin-resistant Staphylococcus aureus N315 after 24 hrs by microdilution method; format: functional; conditions: N315, 24 h; in short: as §1
Enterococcus [4] = assay: Antibacterial activity against vancomycin resistant Enterococcus FN-1 after 24 hrs by microdilution method; format: functional; conditions: FN-1, 24 h; in short: as §1
Enterococcus [5] = assay: Antibacterial activity against vancomycin resistant Enterococcus NCTC 12201 after 24 hrs by microdilution method; format: functional; conditions: NCTC 12201, 24 h; in short: as §1
[6] = Inhibition of Staphylococcus aureus DNA Topoisomerase 4-mediated decatenation of kDNA after 30 mins by densitometry
In short: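 Purchased S. aureus topoIV, one unit with 200 ng kDNA, 37 °C, 30 min. Products resolved on 1.0% agarose in TAE. IC50 of decatenation from densitometry by interpolation equation, at least three determinations.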

Staphylococcus aureus [7] = assay: Antibacterial activity against vancomycin-intermediate Staphylococcus aureus Mu50 after 24 hrs by microdilution method; format: functional; conditions: Mu50, 24 h; in short: as §1
Streptococcus pneumoniae = assay: Antibacterial activity against Streptococcus pneumoniae R6 after 24 hrs by microdilution method; format: functional; conditions: R6, 24 h
In short: (§2)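 Broth microdilution in Mueller-Hinton broth with 0.85% NaCl, inoculum about 10^5 CFU per 100 μL. Compounds diluted from 25.6 mg/mL stocks in water to 2-fold series, final 0.062–128 μg/mL. […] Three independent determinations.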

Staphylococcus aureus [8] = assay: Antibacterial activity against methicillin-resistant Staphylococcus aureus OM584 after 24 hrs by microdilution method; format: functional; conditions: OM584, 24 h; in short: as §1
Staphylococcus aureus [9] = assay: Antibacterial activity against methicillin-resistant Staphylococcus aureus OM481 after 24 hrs by microdilution method; format: functional; conditions: OM481, 24 h; in short: as §1
Staphylococcus aureus [10] = assay: Antibacterial activity against methicillin-susceptible Staphylococcus aureus 209P after 24 hrs by microdilution method; format: functional; in short: as §1
Pseudomonas aeruginosa = assay: Antibacterial activity against Pseudomonas aeruginosa PAO1 after 24 hrs by microdilution method; format: functional; conditions: PAO1, 24 h; in short: as §2
Escherichia coli = assay: Antibacterial activity against Escherichia coli K-12 after 24 hrs by microdilution method; format: functional; conditions: K-12, 24 h; in short: as §2
[11] = Inhibition of Escherichia coli DNA gyrase assessed as inhibition of pBR322 supercoiling by densitometry
In short: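 One unit of E. coli gyrase with 0.5 μg relaxed pBR322 DNA, 37 °C, 30 min. Stopped with sucrose/EDTA dye, run on 1.0% agarose in TAE. IC50 from densitometry via log-interpolation equation.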

Structure (SMILES) | MIC (Staphylococcus aureus [1]) [µg/mL] | IC50 [2] [µM] | MIC (Staphylococcus aureus [3]) [µg/mL] | MIC (Enterococcus [4]) [µg/mL] | MIC (Enterococcus [5]) [µg/mL] | IC50 [6] [nM] | MIC (Staphylococcus aureus [7]) [µg/mL] | MIC (Streptococcus pneumoniae) [µg/mL] | MIC (Staphylococcus aureus [8]) [µg/mL] | MIC (Staphylococcus aureus [9]) [µg/mL] | MIC (Staphylococcus aureus [10]) [µg/mL] | MIC (Pseudomonas aeruginosa) [µg/mL] | MIC (Escherichia coli) [µg/mL] | IC50 [11] [nM]
CCCc1ccc(C(=O)O[C@H]2[C@H](Oc3c(-c4ccc(O)c(O)c4)oc4cc(O)cc(O)c4c3=O)O[C@H](CO)[C@@H](O)[C@@H]2OC(=O)c2ccc(CCC)cc2)cc1 | 4 (≈ 5.29 µM) | 11.8 | 1 (≈ 1.32 µM) | 2 (≈ 2.64 µM) | 4 (≈ 5.29 µM) | 1830 | 1 (≈ 1.32 µM) | 1 (≈ 1.32 µM) | 2 (≈ 2.64 µM) | 2 (≈ 2.64 µM) | 1 (≈ 1.32 µM) | – | – | –
CCCc1ccc(C(=O)OC[C@H]2O[C@@H](Oc3c(-c4ccc(O)c(O)c4)oc4cc(O)cc(O)c4c3=O)[C@H](OC(=O)c3ccc(CCC)cc3)[C@@H](O)[C@H]2O)cc1 | 16 (≈ 21.1 µM) | 10.9 | 2 (≈ 2.64 µM) | 8 (≈ 10.6 µM) | 4 (≈ 5.29 µM) | 1930 | 4 (≈ 5.29 µM) | 2 (≈ 2.64 µM) | 4 (≈ 5.29 µM) | 4 (≈ 5.29 µM) | 2 (≈ 2.64 µM) | > 128 | > 128 | 770
O=C(CCc1ccc(F)cc1)O[C@H]1[C@H](Oc2c(-c3ccc(O)c(O)c3)oc3cc(O)cc(O)c3c2=O)O[C@H](CO)[C@@H](O)[C@@H]1OC(=O)CCc1ccc(F)cc1 | 1 (≈ 1.31 µM) | 10.4 | 0.25 (≈ 0.327 µM) | 1 (≈ 1.31 µM) | 1 (≈ 1.31 µM) | 690 | 1 (≈ 1.31 µM) | 0.5 (≈ 0.654 µM) | 2 (≈ 2.62 µM) | 2 (≈ 2.62 µM) | 0.25 (≈ 0.327 µM) | – | – | –
O=c1c(O[C@@H]2O[C@H](CO)[C@H](O)[C@H](O)[C@H]2O)c(-c2ccc(O)c(O)c2)oc2cc(O[C@@H]3O[C@H](CO)[C@H](O)[C@H](O)[C@H]3O)cc(O)c12 | > 128 | 5.34 | > 128 | > 128 | > 128 | 200 | > 128 | > 128 | > 128 | > 128 | > 128 | 32 (≈ 51.1 µM) | 32 (≈ 51.1 µM) | 260
O=C(O[C@H]1[C@H](Oc2c(-c3ccc(O)c(O)c3)oc3cc(O)cc(O)c3c2=O)O[C@H](CO)[C@@H](O)[C@@H]1OC(=O)c1ccc(F)cc1)c1ccc(F)cc1 | 4 (≈ 5.65 µM) | 10.8 | 1 (≈ 1.41 µM) | 2 (≈ 2.82 µM) | 4 (≈ 5.65 µM) | 1210 | 1 (≈ 1.41 µM) | 1 (≈ 1.41 µM) | 2 (≈ 2.82 µM) | 2 (≈ 2.82 µM) | 1 (≈ 1.41 µM) | – | – | –
CCOc1ccc(C(=O)O[C@H]2[C@H](Oc3c(-c4ccc(O)c(O)c4)oc4cc(O)cc(O)c4c3=O)O[C@H](CO)[C@@H](O)[C@@H]2OC(=O)c2ccc(OCC)cc2)cc1 | 4 (≈ 5.26 µM) | 11 | 1 (≈ 1.31 µM) | 2 (≈ 2.63 µM) | 4 (≈ 5.26 µM) | 1980 | 1 (≈ 1.31 µM) | 1 (≈ 1.31 µM) | 2 (≈ 2.63 µM) | 2 (≈ 2.63 µM) | 1 (≈ 1.31 µM) | – | – | –
CCn1cc(C(=O)O)c(=O)c2cc(F)c(N3CCNCC3)cc21 [NORFLOXACIN] | 1 (≈ 3.13 µM) | – | 2 (≈ 6.26 µM) | > 128 | 4 (≈ 12.5 µM) | 3500 | > 128 | 0.25 (≈ 0.783 µM) | 128 (≈ 401 µM) | 64 (≈ 200 µM) | 0.5 (≈ 1.57 µM) | 0.25 (≈ 0.783 µM) | 0.25 (≈ 0.783 µM) | 90
O=C(CCc1ccc(O)cc1)O[C@H]1[C@H](Oc2c(-c3ccc(O)c(O)c3)oc3cc(O)cc(O)c3c2=O)O[C@H](CO)[C@@H](O)[C@@H]1OC(=O)CCc1ccc(O)cc1 | 4 (≈ 5.26 µM) | 11.8 | 1 (≈ 1.31 µM) | 2 (≈ 2.63 µM) | 4 (≈ 5.26 µM) | 1980 | 1 (≈ 1.31 µM) | 1 (≈ 1.31 µM) | 2 (≈ 2.63 µM) | 2 (≈ 2.63 µM) | 1 (≈ 1.31 µM) | – | – | –
